Source: ChEMBL document CHEMBL4619773, “Chemoreactive-Inspired Discovery of Influenza A Virus Dual Inhibitor to Block Hemagglutinin-Mediated Adsorption and Membrane Fusion” (J Med Chem, 2020)
≈ marks a conversion by molar mass, not a printed value. Calls of active or inactive are those of the source. No cut-off for these calls is given here.

Key:
Influenza A virus [1] = test: Antiviral activity against Influenza A virus (A/Puerto Rico/8/1934(H1N1)) infected in Kunming mouse assessed as mouse survival at 40 ug/day dosed intranasally starting 4 hrs after viral challenge and continued for 7 days and measured on day 14 by plaque assay; type: functional
Summary of the method: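 Groups of 10 female Kunming mice were infected intranasally with PR8 (1000 PFU/mouse) on day 0 and dosed once daily for seven days. Weight and clinical signs were recorded daily. Mice losing more than 25% of pre-infection weight were scored dead and euthanized; survivors were killed on day 14.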

[2] = Cmax in mouse at 5 mg/kg, po administered as single dose; type: ADME, organism-based; set-up: dose 5 mg/kg, route oral; conditions: in vivo
Summary of the method: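 Male Kunming mice (20-25 g) and male Sprague Dawley rats (180-220 g) were fasted 12 h before dosing. Oral dosing was by gavage as a suspension in 0.5% sodium carboxymethyl cellulose; iv dosing was via tail vein in PEG400. Serial plasma samples were taken to 24 h, protein-precipitated with acetonitrile plus N-CH3 internal standard, and quantified by LC-MS/MS (n=3). Bioavailability = AUCoral/AUCiv.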

[3] = Cumulative drug excretion in mouse feces at 5 mg/kg, po administered as single dose measured after 72 hrs; type: ADME, organism-based; conditions: faeces, read-out: Drug excretion
Summary of the method: (§1)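 Single oral (gavage, 0.5% CMC-Na) or iv (tail vein, PEG400) dosing was given to male Kunming mice or Sprague Dawley rats held in metabolic cages. Urine and feces were collected at intervals to 72 h. Feces were dried, ground and homogenized in water (1:9 w/v). Samples were precipitated with acetonitrile containing internal standard and analysed by LC-MS/MS.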

[4] = Cumulative drug excretion in rat urine at 0.35mg/kg, iv administered as single dose measured after 72 hrs; type: ADME, organism-based; conditions: read-out: Drug excretion; summary of the method: as §1
[5] = Metabolic stability in human liver microsomes at 2 uM after 60 mins; type: ADME, Microsome; conditions: read-out: Stability
Summary of the method: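 Mouse, rat or human liver microsomes (final 0.5 mg/mL protein) were preincubated with an NADPH-regenerating system in 50 mM Tris-HCl pH 7.4 at 37 °C for 5 min. Compound was added at 2 µM final and incubated at 37 °C; NADPH-free incubations served as controls. Reactions were quenched with acetonitrile plus internal standard at 60 min. Percent remaining was measured by LC-MS/MS (n=3).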

Influenza A virus [6] = test: Antiviral activity against Influenza A virus (A/Puerto Rico/8/1934(H1N1)) infected in MDCK cells by HA assay; type: functional, organism-based
Summary of the method: (§2)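 MDCK cells were infected at high moi (≈3.0 PFU/cell). Virus-containing supernatants were serially diluted 2-fold and mixed with an equal volume of 1% chicken red blood cells. After 60 min at 4 °C, wells were scored for button sedimentation versus opaque agglutination to give titers.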

Influenza A virus [7] = test: Antiviral activity against Influenza A virus (A/California/04/2009(H1N1)) infected in MDCK cells incubated for 3 days by crystal violet staining based plaque assay; type: functional, organism-based; conditions: 72 h
Summary of the method: (§3)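 Confluent MDCK monolayers were exposed to 10-fold serial virus dilutions for 1 h at 37 °C, then washed. The overlay was DMEM with 1.5% agarose, 0.02% DEAE-dextran and 1 µg/ml TPCK-trypsin. After 3 days at 37 °C in 5% CO2, cells were fixed with 0.05% glutaraldehyde, stained with 1% crystal violet in 20% ethanol, and plaques were counted.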

Influenza A virus [8] = test: Antiviral activity against Influenza A virus (A/Puerto Rico/8/1934(H1N1)) infected in MDCK cells pre-incubated for 1 hr before assay and incubated for 3 days by crystal violet staining based plaque assay; type: functional, organism-based; summary of the method: as §3
Influenza A virus [9] = test: Antiviral activity against Influenza A virus (A/Puerto Rico/8/1934(H1N1)) infected in Kunming mouse assessed as decrease in pulmonary viral titers at 20 to 40 ug/day dosed intranasally starting 4 hrs after viral challenge and continued for 4 days by plaque assay; type: functional, organism-based
Summary of the method: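 Four-week-old female Kunming mice were infected intranasally with PR8 (500 PFU/mouse in 40 µL PBS), randomized, and dosed once daily orally or intranasally. On day 4 the mice were euthanized; lungs were removed, weighed, homogenized in PBS, and titrated by plaque assay.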

Influenza A virus [10] = test: Antiviral activity against Influenza A virus (A/Puerto Rico/8/1934(H1N1)) infected in Kunming mouse assessed as decrease in lung IL6 level at 20 to 40 ug/day dosed intranasally starting 4 hrs after viral challenge and continued for 4 days by ELISA; type: functional, organism-based
Summary of the method: (§4)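 Four-week-old female Kunming mice received PR8 intranasally (500 PFU/mouse in 40 µL PBS) and were then dosed once daily orally or intranasally. Lungs were collected on day 4, and TNF-α and IL-6 in lung tissue were measured by ELISA.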

Influenza A virus [11] = test: Antiviral activity against Influenza A virus (A/Puerto Rico/8/1934(H1N1)) infected in Kunming mouse assessed as decrease in lung IL6 level at 5 to 10 mg/kg/day, po starting 4 hrs after viral challenge and continued for 4 days by ELISA; type: functional, organism-based; summary of the method: as §4
[12] = Toxicity in Kunming mouse assessed as effect on AST level at 5 to 10 mg/kg/day, po for 7 days; type: organism-based; conditions: in vivo, 168 h
Summary of the method: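 Male Kunming mice (20–25 g) received compound orally at 5 or 10 mg/kg/day, suspended in 0.5% sodium carboxymethyl cellulose, once daily for 7 days; controls received vehicle. Serum was collected under isoflurane 24 h after the last dose. AST, ALT, CR, BUN, LDH, CK and CK-MB were measured with commercial kits.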

Influenza A virus [13] = test: Antiviral activity against Influenza A virus (A/Puerto Rico/8/1934(H1N1)) infected in MDCK cells assessed as decrease in viral titers at 50 ug/ml pre-treated with virus before infection and measured 24 hrs post infection by HA assay; type: functional, organism-based; summary of the method: as §2
[14] = molecular target: Hemagglutinin (Influenza A virus (A/Puerto Rico/8/1934(H1N1))) (UniProt P03452); test: Inhibition of Influenza A virus (A/Puerto Rico/8/1934(H1N1)) Hemagglutinin expressed in African green monkey Vero cells assessed as reduction in virus-induced syncytium formation at 50 ug/ml pre-treated with trypsin followed by compound addition for 15 mins and measured after 2 hrs at pH 5 by HA syncytium assay; type: cell-based
Summary of the method: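 Vero cells were transfected with PR8 HA plasmid (2 µg per well). At 16 h post-transfection, HA was cleaved with 5 µg/mL TPCK-trypsin for 15 min at 37 °C. Cells were pre-incubated with compound for 15 min at 37 °C, then exposed to pH 5.0 buffer containing compound for 10 min at 37 °C. After rinsing, cells were kept in 10% FBS medium for 2 h, stained, and syncytia imaged.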

[15] = Binding affinity to Influenza A virus (A/Aichi/2/1968(H3N2)) Hemagglutinin at 1.5625 to 50 uM by SPR assay
Summary of the method: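 HA protein was immobilized on CM5 chips. Compound (50, […], 12.5, 6.25, 3.125, 1.5625 µM) was injected for 2 min, followed by a 10-min PBST wash and regeneration with 2 mM NaOH for 30 s. Runs were at 25 °C with 2 µl/s flow, using a blank HA-free reference channel. KD was obtained from kinetic fitting.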

Influenza A virus [16] = test: Antiviral activity against wild type Influenza A virus (A/Puerto Rico/8/1934(H1N1)) pseudovirus infected in 293FT cells incubated for 48 hrs by inverted fluorescence microscopy; type: functional, organism-based
Summary of the method: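 GFP-reporter lentiviral pseudoviruses bearing PR8 wild-type or mutant (T30N/E233D/T359A or T359A) HA plus NA were produced in 293FT cells. Pseudovirus was pretreated with 50 µg/ml compound for 1 h at 37 °C before infection. GFP-positive cells were counted by fluorescence microscopy at 48 h p.i.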

Sequence of Hemagglutinin (Influenza A virus (A/Puerto Rico/8/1934(H1N1))) (P03452 whole entry): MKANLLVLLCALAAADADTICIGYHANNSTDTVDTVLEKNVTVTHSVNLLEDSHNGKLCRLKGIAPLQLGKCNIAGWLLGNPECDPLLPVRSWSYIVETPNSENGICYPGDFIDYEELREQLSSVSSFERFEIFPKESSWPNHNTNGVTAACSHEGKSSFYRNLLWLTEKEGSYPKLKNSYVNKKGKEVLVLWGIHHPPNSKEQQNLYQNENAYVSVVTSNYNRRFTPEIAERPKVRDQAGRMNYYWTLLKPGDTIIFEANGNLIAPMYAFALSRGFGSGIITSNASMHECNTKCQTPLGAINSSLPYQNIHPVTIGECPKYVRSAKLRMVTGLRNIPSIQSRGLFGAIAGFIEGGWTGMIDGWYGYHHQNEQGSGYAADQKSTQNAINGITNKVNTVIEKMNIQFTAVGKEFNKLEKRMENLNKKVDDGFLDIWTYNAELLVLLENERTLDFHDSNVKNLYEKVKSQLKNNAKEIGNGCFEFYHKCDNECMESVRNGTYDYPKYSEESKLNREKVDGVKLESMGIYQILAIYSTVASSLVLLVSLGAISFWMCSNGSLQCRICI

CC(=O)c1cc(C)c(O)c(Cc2[nH]c3ccccc3c2Cc2c(O)c(C)cc(C(C)=O)c2O)c1O
Survival (Influenza A virus [1]): 100% | Cmax [2]: 16 ng/mL | dose excreted at 72 h [3]: 38.4% | dose excreted at 72 h [4]: 0.006% | remaining at 1 h, 2 µM [5]: 71.6% | Activity (Influenza A virus [6]): Dose-dependent effect | IC50 (Influenza A virus [7]): < 13 µg/mL | Activity (Influenza A virus [8]): Dose-dependent effect | Activity (Influenza A virus [9]): Active | Activity (Influenza A virus [10]): Active | Activity (Influenza A virus [11]): Active | Activity [12]: Non-Toxic | Activity (Influenza A virus [13]): Active | inhibition [14]: Active | Kd [15]: 7.3 µM | IC50 (Influenza A virus [16]): 6 µg/mL (≈ 12.7 µM)
